# Measurements taken from ChEMBL document CHEMBL5385869, “Novel 4-aminoquinolines: Synthesis, inhibition of the Mycobacterium tuberculosis enoyl-acyl carrier protein reductase, antitubercular activity, SAR, and preclinical evaluation” (Eur J Med Chem, 2023).
# Key:
# [1] = biological target: T1, Enoyl-[acyl-carrier-protein] reductase [NADH] (Mycobacterium tuberculosis, UniProt P9WGR1); experiment: Binding affinity to Mycobacterium tuberculosis InhA assessed as dissociation constant at 250 uM at 20 degreeC in presence of NADH by fluorescence spectroscopy
# T1 sequence (P9WGR1 whole entry): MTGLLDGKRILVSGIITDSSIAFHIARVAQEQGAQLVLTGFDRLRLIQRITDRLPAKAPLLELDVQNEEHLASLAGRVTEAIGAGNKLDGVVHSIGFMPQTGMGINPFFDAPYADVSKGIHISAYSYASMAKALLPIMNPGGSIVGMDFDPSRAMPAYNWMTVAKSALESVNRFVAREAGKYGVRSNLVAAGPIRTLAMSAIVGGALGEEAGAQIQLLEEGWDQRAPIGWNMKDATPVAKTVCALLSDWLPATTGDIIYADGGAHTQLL
# Outline: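 Titration of pre-formed MtInhA:NADH complex (2 mL of 3 μM enzyme with 20 μM NADH), adding microliter aliquots of 250 μM ligand stock with dilution kept ≤1%. Intrinsic fluorescence read at 295 nm excitation, 310–500 nm emission. Temperatures 15, 20, 25 and 30 °C. KD is fitted to a hyperbolic isotherm. ΔH°, ΔS° and ΔG° come from van't Hoff analysis of KD across temperatures.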
# [2] = Toxicity in mouse assessed as effect on body weight at 300 mg/kg administered as single dose and measured for 14 days; type: organism-based; conditions: in vivo, 336 h, time 14 day
# Outline: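 Acute oral toxicity study. At day 14 the animals were euthanized, and kidneys, liver and spleen were weighed and inspected macroscopically.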
smiles,measurement,setting,value
Cc1cc(Nc2ccc(N3CCCCC3)cc2)c2cc(Br)ccc2n1,Kd,[1],0.47 µM
same,Activity,[2],Non-Toxic
